Results reported in ChEMBL document CHEMBL3745713, “Bromotyrosine-derived metabolites from an Indonesian marine sponge in the family Aplysinellidae (Order Verongiida)” (Bioorg Med Chem Lett, 2016).

Key:
[1] = biological target: Beta-secretase 1 (Homo sapiens) (UniProt P56817); experiment: Inhibition of BACE1 (unknown origin) using BACE ED as substrate at 41.9 uM by EFC assay
[2] = Cytotoxicity against mouse NIH/3T3 cells assessed as cell growth at 50 uM measured at 72 hrs by CyQuant proliferation assay relative to control; assay type: cell-based, NIH3T3; conditions: read-out: Activity
Summary of the method: (§1)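 Single-concentration screen at 50 and 5 μM across the cancer lines and normal mouse NIH3T3 fibroblasts. Cell growth was read by CyQuant proliferation assay at 72 h. Values are expressed relative to DMSO-treated control. Done in triplicate, one experiment (n=1).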

[3] = Cytotoxicity against human A2780S/CP5 cells assessed as cell growth at 50 uM measured at 72 hrs by CyQuant proliferation assay relative to control; assay type: functional; conditions: A2780S/CP5, 72 h, read-out: Activity; summary of the method: as §1
[4] = Cytotoxicity against human A2780S cells assessed as cell growth at 5 uM measured at 72 hrs by CyQuant proliferation assay relative to control; assay type: functional; conditions: A2780, 72 h, read-out: Activity; summary of the method: as §1
[5] = Cytotoxicity against human A2780S cells assessed as cell growth at 50 uM measured at 72 hrs by CyQuant proliferation assay relative to control; assay type: functional; conditions: A2780, 72 h, read-out: Activity; summary of the method: as §1
[6] = Cytotoxicity against mouse NIH/3T3 cells assessed as cell growth at 5 uM measured at 72 hrs by CyQuant proliferation assay relative to control; assay type: cell-based, NIH3T3; conditions: read-out: Activity; summary of the method: as §1
[7] = Cytotoxicity against human A2780S/CP5 cells assessed as cell growth at 5 uM measured at 72 hrs by CyQuant proliferation assay relative to control; assay type: functional; conditions: A2780S/CP5, 72 h, read-out: Activity; summary of the method: as §1
[8] = Cytotoxicity against human U251MG cells assessed as cell growth at 50 uM measured at 72 hrs by CyQuant proliferation assay relative to control; assay type: functional; conditions: U-251, 72 h, read-out: Activity; summary of the method: as §1
[9] = Cytotoxicity against human U251MG cells assessed as cell growth at 5 uM measured at 72 hrs by CyQuant proliferation assay relative to control; assay type: functional; conditions: U-251, 72 h, read-out: Activity; summary of the method: as §1
[10] = system: A549; experiment: Cytotoxicity against human A549 cells assessed as cell growth at 50 uM measured at 72 hrs by CyQuant proliferation assay relative to control; assay type: functional; conditions: A549, 72 h, read-out: Activity; summary of the method: as §1
[11] = system: A549; experiment: Cytotoxicity against human A549 cells assessed as cell growth at 5 uM measured at 72 hrs by CyQuant proliferation assay relative to control; assay type: functional; conditions: A549, 72 h, read-out: Activity; summary of the method: as §1
[12] = system: MCF7; experiment: Cytotoxicity against human MCF7 cells assessed as cell growth at 50 uM measured at 72 hrs by CyQuant proliferation assay relative to control; assay type: functional; conditions: MCF7, 72 h, read-out: Activity; summary of the method: as §1
[13] = system: MCF7; experiment: Cytotoxicity against human MCF7 cells assessed as cell growth at 5 uM measured at 72 hrs by CyQuant proliferation assay relative to control; assay type: functional; conditions: MCF7, 72 h, read-out: Activity; summary of the method: as §1
[14] = biological target: Beta-secretase 1 (Homo sapiens) (UniProt P56817); experiment: Inhibition of BACE1 (unknown origin) using BACE ED as substrate at 39.6 uM by EFC assay
[15] = biological target: Beta-secretase 1 (Homo sapiens) (UniProt P56817); experiment: Inhibition of BACE1 (unknown origin) using BACE ED as substrate at 41.7 uM by EFC assay
[16] = biological target: Beta-secretase 1 (Homo sapiens) (UniProt P56817); experiment: Inhibition of BACE1 (unknown origin) using BACE ED as substrate at 48.3 uM by EFC assay
[17] = Cytotoxicity against human A2780S cells by CyQuant proliferation assay; assay type: functional, cell-based; conditions: A2780
Summary of the method: (§2)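 CyQuant proliferation assay in A2780S, cisplatin-resistant A2780CP (SCP5) and U251MG cells. Cells were exposed to varying concentrations, maximum 50 μM, and compared with solvent-only treated cells. IC50 was determined from triplicates, two independent experiments (n=2).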

[18] = Cytotoxicity against human A2780S/CP5 cells by CyQuant proliferation assay; assay type: functional, cell-based; summary of the method: as §2
[19] = Cytotoxicity against human U251MG cells by CyQuant proliferation assay; assay type: functional, cell-based; conditions: U-251; summary of the method: as §2
[20] = biological target: Beta-secretase 1 (Homo sapiens) (UniProt P56817); experiment: Inhibition of BACE1 (unknown origin) using BACE ED as substrate at 42.6 uM by EFC assay
[21] = Cytotoxicity against mouse NIH/3T3 cells assessed as cell growth at 25 uM measured at 72 hrs by CyQuant proliferation assay relative to control; assay type: cell-based, NIH3T3; conditions: read-out: Activity
[22] = Cytotoxicity against human A2780S cells assessed as cell growth at 25 uM measured at 72 hrs by CyQuant proliferation assay relative to control; assay type: functional; conditions: A2780, 72 h, read-out: Activity
[23] = Cytotoxicity against human A2780S/CP5 cells assessed as cell growth at 25 uM measured at 72 hrs by CyQuant proliferation assay relative to control; assay type: functional; conditions: A2780S/CP5, 72 h, read-out: Activity
[24] = Cytotoxicity against human U251MG cells assessed as cell growth at 25 uM measured at 72 hrs by CyQuant proliferation assay relative to control; assay type: functional; conditions: U-251, 72 h, read-out: Activity
[25] = system: A549; experiment: Cytotoxicity against human A549 cells assessed as cell growth at 25 uM measured at 72 hrs by CyQuant proliferation assay relative to control; assay type: functional; conditions: A549, 72 h, read-out: Activity
[26] = system: MCF7; experiment: Cytotoxicity against human MCF7 cells assessed as cell growth at 25 uM measured at 72 hrs by CyQuant proliferation assay relative to control; assay type: functional; conditions: MCF7, 72 h, read-out: Activity
[27] = biological target: Beta-secretase 1 (Homo sapiens) (UniProt P56817); experiment: Inhibition of BACE1 (unknown origin) using BACE ED as substrate at 31.4 uM by EFC assay
[28] = biological target: Beta-secretase 1 (Homo sapiens) (UniProt P56817); experiment: Inhibition of BACE1 (unknown origin) using BACE ED as substrate at 31.8 uM by EFC assay
[29] = Cytotoxicity against mouse NIH/3T3 cells assessed as cell growth at 20 uM measured at 72 hrs by CyQuant proliferation assay relative to control; assay type: cell-based; conditions: nih3t3, 72 h
[30] = Cytotoxicity against human A2780S cells assessed as cell growth at 20 uM measured at 72 hrs by CyQuant proliferation assay relative to control; assay type: functional; conditions: A2780, 72 h, read-out: Activity
[31] = Cytotoxicity against human A2780S/CP5 cells assessed as cell growth at 20 uM measured at 72 hrs by CyQuant proliferation assay relative to control; assay type: functional; conditions: A2780S/CP5, 72 h, read-out: Activity
[32] = Cytotoxicity against human U251MG cells assessed as cell growth at 20 uM measured at 72 hrs by CyQuant proliferation assay relative to control; assay type: functional; conditions: U-251, 72 h, read-out: Activity
[33] = system: A549; experiment: Cytotoxicity against human A549 cells assessed as cell growth at 20 uM measured at 72 hrs by CyQuant proliferation assay relative to control; assay type: functional; conditions: A549, 72 h, read-out: Activity
[34] = system: MCF7; experiment: Cytotoxicity against human MCF7 cells assessed as cell growth at 20 uM measured at 72 hrs by CyQuant proliferation assay relative to control; assay type: functional; conditions: MCF7, 72 h, read-out: Activity
[35] = biological target: Beta-secretase 1 (Homo sapiens) (UniProt P56817); experiment: Inhibition of BACE1 (unknown origin) using BACE ED as substrate at 30.6 uM by EFC assay
[36] = biological target: Beta-secretase 1 (Homo sapiens) (UniProt P56817); experiment: Inhibition of BACE1 (unknown origin) using BACE ED as substrate at 42 uM by EFC assay

Beta-secretase 1 (Homo sapiens), sequence (P56817 whole entry): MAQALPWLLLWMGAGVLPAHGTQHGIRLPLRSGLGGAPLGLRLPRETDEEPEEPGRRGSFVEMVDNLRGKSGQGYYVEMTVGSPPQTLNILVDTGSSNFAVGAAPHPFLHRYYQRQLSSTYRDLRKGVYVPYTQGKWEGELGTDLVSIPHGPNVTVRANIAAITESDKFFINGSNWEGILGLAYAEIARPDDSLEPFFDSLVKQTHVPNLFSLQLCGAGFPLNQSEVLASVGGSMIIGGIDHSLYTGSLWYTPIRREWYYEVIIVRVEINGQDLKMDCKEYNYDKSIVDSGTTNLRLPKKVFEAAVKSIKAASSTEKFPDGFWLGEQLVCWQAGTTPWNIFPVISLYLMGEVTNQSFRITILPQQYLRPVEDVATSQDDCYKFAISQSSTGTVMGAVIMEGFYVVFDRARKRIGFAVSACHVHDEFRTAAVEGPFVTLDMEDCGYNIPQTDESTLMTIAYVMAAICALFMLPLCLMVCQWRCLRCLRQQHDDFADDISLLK

SMILES | viability at 72 h, 50 µM [2] | growth at 50 µM [3] | growth at 5 µM [4] | growth at 50 µM [5] | viability at 72 h, 5 µM [6] | growth at 5 µM [7] | growth at 50 µM [8] | growth at 5 µM [9] | growth at 50 µM [10] | growth at 5 µM [11] | growth at 50 µM [12] | growth at 5 µM [13] | other results
COC1=C(Br)[C@@H](O)[C@]2(C=C1Br)CC(C(=O)NCCCOc1c(Br)cc(C(=O)O)cc1Br)=NO2 | 29% | 25% | 37% | 21% | 94% | 33% | 39% | 101% | 68% | 81% | 60% | 86% | inhibition [1]: 35%
COC1=C(Br)[C@@H](O)[C@]2(C=C1Br)CC(C(=O)NCCCOc1c(Br)cc(CCNC(=N)N)cc1Br)=NO2 | 25% | 8% | 78% | 12% | 100% | 45% | 32% | 94% | 48% | 85% | 24% | 98% | inhibition [14]: 40%
COC1=C(Br)[C@@H](O)[C@]2(C=C1Br)CC(C(=O)NCCCOc1c(Br)cc(CCN)cc1Br)=NO2 [ARAPLYSILLIN 1] | 7% | 22% | 8% | 14% | 38% | 11% | 30% | 32% | 17% | 16% | 71% | 36% | inhibition [15]: 27%
CNCCCOc1c(Br)cc(CCNC(=O)/C(Cc2ccc(O)c(Br)c2)=N/O)cc1Br | 105% | 51% | 82% | 26% | 99% | 94% | 40% | 111% | 64% | 97% | 69% | 100% | inhibition [16]: 48%; IC50 [17]: > 50 µM; IC50 [18]: > 50 µM; IC50 [19]: > 50 µM
COc1c(Br)cc(C/C(=N\O)C(=O)NCCc2cc(Br)c(OCCCN)c(Br)c2)cc1Br | 16% | 12% | 81% | 11% | 105% | 78% | 24% | 107% | 24% | 92% | 26% | 95% | inhibition [20]: 62%
O=C(CCCCCCC(=O)Nc1ccccc1)NO [VORINOSTAT] | – | – | – | – | – | – | – | – | – | – | – | – | viability at 72 h, 25 µM [21]: 46%; growth at 25 µM [22]: 23%; growth at 25 µM [23]: 18%; growth at 25 µM [24]: 20%; growth at 25 µM [25]: 51%; growth at 25 µM [26]: 52%
CCCCCCC(C)CCCCCCCC(=O)NCCc1cc(Br)c(OCCCNC(=O)C2=NO[C@@]3(C=C(Br)C(OC)=C(Br)[C@H]3O)C2)c(Br)c1 (stereo not given in full) | 95% | 79% | 85% | 87% | 94% | 109% | 97% | 99% | 105% | 89% | 101% | 104% | inhibition [27]: 70%
COC1=C(Br)[C@@H](O)[C@]2(C=C1Br)CC(C(=O)NCCCOc1c(Br)cc(CCNC(=O)CCCCCCCCCCCC(C)C)cc1Br)=NO2 | 95% | 48% | 77% | 18% | 88% | 68% | 80% | 98% | 85% | 88% | 64% | 103% | inhibition [28]: 57%
COc1cc([C@@H]2c3cc4c(cc3[C@@H](O[C@@H]3O[C@@H]5CO[C@@H](C)O[C@H]5[C@H](O)[C@H]3O)[C@H]3COC(=O)[C@H]23)OCO4)cc(OC)c1O [ETOPOSIDE] | – | – | – | – | – | – | – | – | – | – | – | – | Activity [29]: 46%; growth at 20 µM [30]: 35%; growth at 20 µM [31]: 33%; growth at 20 µM [32]: 21%; growth at 20 µM [33]: 49%; growth at 20 µM [34]: 46%
CCCCC(C)CCC/C=C\CCCCCCC(=O)NCCc1cc(Br)c(OCCCNC(=O)C2=NO[C@@]3(C=C(Br)C(OC)=C(Br)[C@H]3O)C2)c(Br)c1 (stereo not given in full) | 98% | 66% | 82% | 76% | 100% | 105% | 90% | 98% | 104% | 98% | 104% | 105% | inhibition [35]: 60%
COc1c(Br)cc(C/C(=N\O)C(=O)NCCCOc2c(Br)cc(CCN)cc2Br)c(O)c1Br | 104% | 9% | 60% | 9% | 102% | 96% | 20% | 111% | 21% | 96% | 27% | 97% | inhibition [36]: 36%; IC50 [17]: 20 µM; IC50 [18]: 40 µM; IC50 [19]: 50 µM
CNCCCOc1c(Br)cc(CCNC(=O)/C(Cc2cc(Br)c(OC)c(Br)c2)=N/O)cc1Br | 3% | 10% | 11% | 13% | 101% | 29% | 30% | 17% | 11% | 42% | 58% | 50% | inhibition [36]: 74%
CCCCCCC(C)CCCCCCCCC(=O)NCCc1cc(Br)c(OCCCNC(=O)C2=NO[C@@]3(C=C(Br)C(OC)=C(Br)[C@H]3O)C2)c(Br)c1 (stereo not given in full) | 102% | 78% | 90% | 88% | 98% | 100% | 101% | 100% | 106% | 82% | 109% | 106% | –
